# The source made the active and inactive calls.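 The calls were made as follows, unless noted: active = current rise at least 3 SD above the untreated control mean in each of two repeat wells; inactive = the rest.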
# Target: Potassium voltage-gated channel subfamily KQT member 2 (Rattus norvegicus) (UniProt O88943)
# Test: KCNQ2 thallium flux enhancement – KCNQ2-CHO-K1 cells, selectivity assay for KCNQ1 potentiator project (AID 493009;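 active = mean duplicate potentiation above the buffer control mean plus 5 SD of buffer wells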;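 also: assay conditions were tuned for KCNQ1 rather than KCNQ2 modulators; signal is max minus min fluorescence divided by baseline after thallium stimulus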)
# Details: FluxOR thallium flux fluorescence, at 10 µM; hits give high values, scaled: buffer 0, activator control 100
# Potassium voltage-gated channel subfamily KQT member 2 (Rattus norvegicus), sequence (O88943 whole entry, looked up): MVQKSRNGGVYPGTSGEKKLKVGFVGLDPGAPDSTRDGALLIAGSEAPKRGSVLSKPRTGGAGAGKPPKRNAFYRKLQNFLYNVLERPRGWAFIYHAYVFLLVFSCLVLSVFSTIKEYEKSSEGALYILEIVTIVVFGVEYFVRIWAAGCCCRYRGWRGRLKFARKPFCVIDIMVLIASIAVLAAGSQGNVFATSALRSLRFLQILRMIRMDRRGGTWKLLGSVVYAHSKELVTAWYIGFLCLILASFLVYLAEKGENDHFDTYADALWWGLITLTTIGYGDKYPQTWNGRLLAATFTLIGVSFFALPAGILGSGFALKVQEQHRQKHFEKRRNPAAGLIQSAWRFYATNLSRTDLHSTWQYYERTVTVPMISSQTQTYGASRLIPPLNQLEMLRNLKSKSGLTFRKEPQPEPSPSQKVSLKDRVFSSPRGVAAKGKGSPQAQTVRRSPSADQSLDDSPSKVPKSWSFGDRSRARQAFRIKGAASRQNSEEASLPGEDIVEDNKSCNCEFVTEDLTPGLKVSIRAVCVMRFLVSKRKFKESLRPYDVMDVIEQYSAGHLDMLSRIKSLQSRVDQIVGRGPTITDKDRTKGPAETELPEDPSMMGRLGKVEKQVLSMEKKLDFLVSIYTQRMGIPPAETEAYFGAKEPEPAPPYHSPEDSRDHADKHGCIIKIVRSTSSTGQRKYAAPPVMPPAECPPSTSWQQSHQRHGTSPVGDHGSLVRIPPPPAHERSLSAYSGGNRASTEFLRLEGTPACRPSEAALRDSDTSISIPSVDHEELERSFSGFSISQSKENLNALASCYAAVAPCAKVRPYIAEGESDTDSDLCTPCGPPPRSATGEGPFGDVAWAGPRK
Compound,potentiation,outcome
Cc1ccc(C(=O)CC(=O)COc2ccc(Cl)cc2C)cc1,209% (active),
S=c1nc[nH]c2c1sc1nc(-c3ccccc3)c3c(c12)CCCC3,499% (active),
Cc1ccc2sc(N(CCCN(C)C)C(=O)CCS(=O)(=O)c3ccccc3)nc2c1C,,inactive
O=C(COc1ccc(C(=S)N2CCC(Cc3ccccc3)CC2)cc1)N1CCOCC1,,inactive
S=c1nc(C2CCCCC2)n(-c2ccccc2)[nH]1,362% (active),
CNCc1ccccc1Sc1cccc2ccccc12,,inactive
COC(=O)c1ccc(COC(=O)c2ccccn2)cc1,157% (active),
CCOc1ccc(NC(=S)NC(=O)c2ccco2)cc1,180% (active),
COc1cc(CNCc2ccccn2)ccc1OCc1ccc(Cl)cc1,,inactive
O=C(NC(=S)Nc1ccccc1N1CCCC1)c1cccs1,212% (active),
COc1ccc(C(=O)CC(=O)C(=O)Nc2ccc(C)c(Cl)c2)cc1,,inactive
COc1ccc(C)cc1NC(=O)C1C2C=CC(C2)C1C(=O)O (configuration not stated),,inactive
Cc1nn(-c2ccccc2)c(Cl)c1/C=C1\SC(=S)NC1=O,704% (active),
CCOc1ccc(NC(=O)C2CCN(S(=O)(=O)c3cccnc3)CC2)cc1,,inactive
Cc1cnc(NC(=O)c2ccc(-c3nc4ccccc4s3)o2)s1,,inactive
CCCCOC(=S)NC(=O)c1sc2ccccc2c1Cl,365% (active),
O=C(NC(=S)Nc1ccc(N2CCCCC2)cc1)c1cccs1,162% (active),
O=Cc1c(F)cccc1N1CCCC1,150% (active),
CC(C)(C)C1(O)CC(C(F)(F)F)=NN1C(=O)Cc1ccc([N+](=O)[O-])cc1 (configuration not stated),,inactive
CC(CCc1ccccc1)NC(=O)COc1cc(F)ccc1[N+](=O)[O-] (configuration not stated),,inactive
Cc1sc(-n2c(C)cc(/C=N/n3cnnc3)c2C)c(C#N)c1C,,inactive
COc1ccc(CCN(C)CC(O)COc2c(C)ccc(C)c2C)cc1OC (configuration not stated),,inactive

# Target: Potassium voltage-gated channel subfamily KQT member 1 (Homo sapiens) (UniProt P51787)
# Sequence (P51787 whole entry, looked up): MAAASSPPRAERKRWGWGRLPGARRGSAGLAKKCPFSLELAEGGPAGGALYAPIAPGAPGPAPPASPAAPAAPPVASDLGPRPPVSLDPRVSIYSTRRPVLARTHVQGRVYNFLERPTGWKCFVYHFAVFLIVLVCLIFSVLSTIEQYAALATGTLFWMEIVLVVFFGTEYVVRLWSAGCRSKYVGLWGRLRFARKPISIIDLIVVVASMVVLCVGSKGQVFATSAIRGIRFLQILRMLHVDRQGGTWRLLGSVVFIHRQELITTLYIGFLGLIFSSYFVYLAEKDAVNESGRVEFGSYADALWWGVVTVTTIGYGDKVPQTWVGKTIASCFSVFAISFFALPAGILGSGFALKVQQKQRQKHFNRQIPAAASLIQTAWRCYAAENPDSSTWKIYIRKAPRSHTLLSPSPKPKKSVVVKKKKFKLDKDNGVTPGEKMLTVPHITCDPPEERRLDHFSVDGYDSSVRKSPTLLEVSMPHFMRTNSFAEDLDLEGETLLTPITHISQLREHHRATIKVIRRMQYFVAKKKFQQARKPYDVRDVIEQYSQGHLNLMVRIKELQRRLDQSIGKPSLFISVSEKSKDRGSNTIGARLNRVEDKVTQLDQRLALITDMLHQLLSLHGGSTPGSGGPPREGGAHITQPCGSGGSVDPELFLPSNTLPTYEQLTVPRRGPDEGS
# Test: KCNQ1 activators by electrophysiology – IonWorks patch clamp, KCNQ1-CHO cells, orthogonal assay for KCNQ1 potentiator project, confirmation (AID 493184);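 as to current potentiation: percent change of the same well's current before compound addition so 0% = no change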
# Details: automated patch clamp current, at 10 µM; hits give high values
# In short: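 Assay system – CHO cells carrying KCNQ1 · Medium – pH 7.4 external bath · Probe or stimulus – depolarizing pulse to +40 mV from -90 mV · Compound dosing – one dose, 10 µM final · Measured by – automated perforated-patch electrophysiology · Measure – % potentiation of steady-state current relative to pre-compound · Repeats – two replicates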
Compound,outcome,current potentiation
COc1ccc(CCNC(=O)CC(=O)N/N=C/c2ccc(Br)cc2)cc1OC,inactive,
C/C(=N\NC(=S)Nc1cccc(C)c1)c1ccco1,inactive,
CCCCCCCCCCCCC/C=C/[C@@H](O)[C@@H](N)CO,inactive,
CC(=O)Nc1cccc(/C(C)=N/NC(=O)c2ccc(Cl)cc2Cl)c1,inactive,
COc1ccc(-c2cnc3c(c2)CCC3(C#N)C#N)cc1,inactive,
CN1C(=O)CC(N2CCN(CC(=O)N3CCCC3)CC2)C1=O (configuration not stated),inactive,
COC(=O)c1ccc(C(=O)NC(=S)Nc2nc3c(s2)CCCC3)cc1,inactive,
CCC1CCC2(CC1)NNC(=S)NN2,inactive,
COc1ccc(/C=C2\SC(=S)N(NS(=O)(=O)c3ccc(C)cc3)C2=O)c(OC)c1,,20.6% (active)
Oc1ccc(CN2CCCCC2)c2cccnc12,inactive,
O=c1c2cc(Br)ccc2nc(-c2ccccc2)n1O,inactive,
COc1ccc(/C=C2\SC(=Nc3ccccc3OC)NC2=O)cc1,inactive,
O=c1c2cc(Cl)ccc2nc(-c2ccc([N+](=O)[O-])cc2)n1O,inactive,
CCOc1ccc2nc(/N=C/c3nc(-c4ccccc4)oc3O)sc2c1,inactive,
COc1cccc(OCC(=O)NNC(=O)C(=O)Nc2cccc(C)c2)c1,inactive,
Cc1ccccc1NS(=O)(=O)c1ccc2[nH]cc(C(=O)N(C)Cc3ccco3)c(=O)c2c1,inactive,
Cc1ccnc(NC(=O)CNC(=O)c2ccc3c(c2)OCO3)c1,inactive,
Cc1ccc(C)c(NC(=S)NC(=O)c2cncc(Br)c2)c1,inactive,
Cc1ccc(C(=O)CC(=O)COc2ccc(Cl)cc2C)cc1,inactive,
S=c1nc[nH]c2c1sc1nc(-c3ccccc3)c3c(c12)CCCC3,inactive,
Cc1ccc2sc(N(CCCN(C)C)C(=O)CCS(=O)(=O)c3ccccc3)nc2c1C,inactive,
O=C(COc1ccc(C(=S)N2CCC(Cc3ccccc3)CC2)cc1)N1CCOCC1,inactive,
S=c1nc(C2CCCCC2)n(-c2ccccc2)[nH]1,inactive,
CNCc1ccccc1Sc1cccc2ccccc12,inactive,
COC(=O)c1ccc(COC(=O)c2ccccn2)cc1,inactive,
CCOc1ccc(NC(=S)NC(=O)c2ccco2)cc1,inactive,
COc1cc(CNCc2ccccn2)ccc1OCc1ccc(Cl)cc1,inactive,
O=C(NC(=S)Nc1ccccc1N1CCCC1)c1cccs1,inactive,
COc1ccc(C(=O)CC(=O)C(=O)Nc2ccc(C)c(Cl)c2)cc1,inactive,
COc1ccc(C)cc1NC(=O)C1C2C=CC(C2)C1C(=O)O (configuration not stated),inactive,

# From PubChem BioAssay
